In brackets after ≈: the same amount, converted by molar mass.
What was measured:
Helicobacter pylori [1] = experiment: The lowest drug concentration that inhibited macroscopic colonial growth against Helicobacter pylori.; format: functional
Summary of the method: (§1)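 Agar dilution. Strains were precultured 3 days at 37 °C on Brucella agar with 3% horse serum and 2% starch, then suspended in buffered saline to McFarland No. 1. A 10²-fold dilution was spotted by multipoint replicator onto Brucella agar with 7% lysed horse blood carrying serial 2-fold drug dilutions. Plates were incubated 3 days at 37 °C under 10% CO₂. MIC is the lowest concentration preventing macroscopic colonial growth. Mean and range come from 10 strains: 8001, 8003, 8004, 8007, 8008, 8009, 8011, 9005, FP1530 and FP1532.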

Rattus norvegicus [2] = experiment: Inhibition of histamine stimulated gastric acid secretion in lumen perfused stomach of anesthetized rats; format: functional
Summary of the method: (§2)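 Male Sprague-Dawley rats (~250 g), fasted 24 h, anesthetized with urethane 1.25 g/kg ip. The opened stomach was lumen-perfused with saline, and the perfusate was titrated with 25 mM NaOH by autotitrator. Inhibition of histamine-stimulated acid output was measured after 1 mg/kg iv dosing; n = 2.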

Cavia porcellus [3] = organism: Cavia porcellus; experiment: Inhibition of histamine stimulated chronotropic response in isolated guinea pig right atrium; format: functional, Cardiac atrium
Summary of the method: (§3)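 Guinea pig right atrial strip, under 0.3-0.6 g initial tension in Tyrode solution at 30 °C, gassed with 95% O₂-5% CO₂; beating rate recorded by transducer. Histamine hydrochloride (1 × 10^-6 g/mL) raised rate. Test compound (1 × 10^-6 g/mL) was added 30 min after histamine washout. Percent inhibition compares histamine-induced rate increases before and 30 min after dosing.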

Helicobacter pylori [4] = experiment: Determined the lowest drug concentration that inhibited macroscopic colonial growth against Helicobacter pylori.; format: functional; summary of the method: as §1
Helicobacter pylori [5] = experiment: The lowest drug concentration that inhibited macroscopic colonial growth against Helicobacter pylori; value ranges from 12.5-100; format: functional; summary of the method: as §1
Clostridium perfringens [6] = experiment: Antimicrobial activity was measured against Clostridium perfringens organism.; format: functional
Campylobacter jejuni [7] = experiment: Antimicrobial activity was measured against Campylobacter jejuni organism.; format: functional
Helicobacter pylori [8] = experiment: Antimicrobial activity was measured against Helicobacter pylori organism.; format: functional, organism-based; summary of the method: as §1
Neisseria gonorrhoeae [9] = experiment: Antimicrobial activity was measured against Neisseria gonorrhoeae organism; format: functional
Neisseria meningitidis [10] = experiment: Antimicrobial activity was measured against Neisseria meningitidis organism.; format: functional
Bacteroides fragilis [11] = experiment: Antimicrobial activity was measured against Bacteroides fragilis; format: functional, organism-based
Clostridioides difficile [12] = experiment: Antimicrobial activity was measured against Clostridium difficile organism.; format: functional
Helicobacter pylori [13] = experiment: The lowest drug concentration that inhibited macroscopic colonial growth against Helicobacter pylori; value ranges from 0.78-6.25; format: functional; summary of the method: as §1
Helicobacter pylori [14] = experiment: The lowest drug concentration that inhibited macroscopic colonial growth against Helicobacter pylori; value ranges from 1.56-3.13; format: functional; summary of the method: as §1
Cavia porcellus [15] = organism: Cavia porcellus; experiment: Inhibition of histamine stimulated chronotropic response in isolated guinea pig right atrium (1*10e-6 g/mL); format: functional, Cardiac atrium; summary of the method: as §3
Helicobacter pylori [16] = experiment: The lowest drug concentration that inhibited macroscopic colonial growth against Helicobacter pylori; value ranges from 0.39-1.56; format: functional; summary of the method: as §1
Rattus norvegicus [17] = experiment: Inhibition of histamine stimulated gastric acid secretion in lumen perfused stomach of anesthetized rats (1 mg/kg iv); format: functional; summary of the method: as §2
Helicobacter pylori [18] = experiment: The lowest drug concentration that inhibited macroscopic colonial growth against Helicobacter pylori; value ranges from 0.00625-0.05; format: functional; summary of the method: as §1
Bacteroides fragilis [19] = experiment: Antimicrobial activity was measured against Bacteroides fragilis organism.; format: functional
Clostridium perfringens [20] = experiment: Antimicrobial activity was measured against Clostridium perfringens organism; format: functional
Helicobacter pylori [21] = experiment: Antimicrobial activity was measured against Helicobacter pylori organism. Value ranges from (0.2-0.39); format: functional; summary of the method: as §1
Helicobacter pylori [22] = experiment: The lowest drug concentration that inhibited macroscopic colonial growth against Helicobacter pylori; value ranges from 0.2-0.39; format: functional; summary of the method: as §1
Helicobacter pylori [23] = experiment: microbe, parasite or virus in culture
Helicobacter pylori [24] = experiment: The lowest drug concentration that inhibited macroscopic colonial growth against Helicobacter pylori; value ranges from 0.39-0.78; format: functional; summary of the method: as §1
Helicobacter pylori [25] = experiment: The lowest drug concentration that inhibited macroscopic colonial growth against Helicobacter pylori; value ranges from 6.25-25; format: functional; summary of the method: as §1
Helicobacter pylori [26] = experiment: The lowest drug concentration that inhibited macroscopic colonial growth against Helicobacter pylori; Value ranges from 25-100; format: functional; summary of the method: as §1
Helicobacter pylori [27] = experiment: The lowest drug concentration that inhibited macroscopic colonial growth against Helicobacter pylori; Value ranges from 6.25-50; format: functional; summary of the method: as §1
Helicobacter pylori [28] = experiment: The lowest drug concentration that inhibited macroscopic colonial growth against Helicobacter pylori; Value ranges from 0.1-0.39; format: functional; summary of the method: as §1
Helicobacter pylori [29] = experiment: The lowest drug concentration that inhibited macroscopic colonial growth against Helicobacter pylori; value ranges from 0.2-0.78; format: functional; summary of the method: as §1
Campylobacter jejuni [30] = experiment: Antimicrobial activity was measured against Campylobacter jejuni organism; range is between ( 0.39-6.25).; format: functional
Clostridioides difficile [31] = experiment: Antimicrobial activity was measured against Clostridium difficile organism; range is between (0.1-0.78); format: functional
Clostridium perfringens [32] = experiment: Antimicrobial activity was measured against Clostridium perfringens organism; range is between (0.025-0.05); format: functional
Helicobacter pylori [33] = experiment: The lowest drug concentration that inhibited macroscopic colonial growth against Helicobacter pylori; value range is between 0.0063-0.1; format: functional; summary of the method: as §1
Neisseria gonorrhoeae [34] = experiment: Antimicrobial activity was measured against Neisseria gonorrhoeae organism; range is between (0.39-100).; format: functional
Neisseria meningitidis [35] = experiment: Antimicrobial activity was measured against Neisseria meningitidis organism; range is between (0.05-0.1).; format: functional
Bacteroides fragilis [36] = experiment: Antimicrobial activity was measured against B. fragilis; range is between (0.2-12.5).; format: functional

C/N=C(\N)Nc1nc(-c2cccc(CNC(C)=O)c2)cs1
MIC (Helicobacter pylori [1]): 14.4 µg/mL (≈ 47.5 µM)

CNC(=C[N+](=O)[O-])NCCSCc1ccc(CN(C)C)o1 [RANITIDINE]
Inhibition (Rattus norvegicus [2]): 72% | Inhibition (Cavia porcellus [3]): 44% | MIC (Helicobacter pylori [4]): > 1600 µg/mL

CC(=O)NCc1cccc(-c2csc(N/C(N)=N/CCN(C)C)n2)c1
MIC (Helicobacter pylori [5]): 57 µg/mL (≈ 158 µM)

(2,5-Dihydroxy-4,7-dioxo-[1,3,2]dioxabismepan-5-yl)-acetic acid
MIC (Clostridium perfringens [6]): > 100 µg/mL | MIC (Campylobacter jejuni [7]): 7.4 µg/mL | MIC (Helicobacter pylori [8]): 8.7 µg/mL | MIC (Neisseria gonorrhoeae [9]): 4.7 µg/mL | MIC (Neisseria meningitidis [10]): 12.5 µg/mL | MIC (Helicobacter pylori [4]): 18 µg/mL | MIC (Bacteroides fragilis [11]): 50 µg/mL | MIC (Clostridioides difficile [12]): 50 µg/mL

CC(=O)NCc1cccc(-c2csc(NC(=N)NCCOCc3ccccc3)n2)c1
MIC (Helicobacter pylori [13]): 2.5 µg/mL (≈ 5.9 µM)

CC(=O)NCc1cccc(-c2csc(NC(=N)NCCC(c3ccccc3)c3ccccc3)n2)c1
MIC (Helicobacter pylori [14]): 2.5 µg/mL (≈ 5.17 µM)

COCCC/N=C(\N)Nc1nc(-c2cccc(CNC(C)=O)c2)cs1
Inhibition (Cavia porcellus [15]): 54% | MIC (Helicobacter pylori [16]): 0.96 µg/mL (≈ 2.66 µM) | Inhibition (Rattus norvegicus [17]): 87%

CC(=O)NCc1cccc(-c2csc(NC(=N)NCc3ccccc3)n2)c1
Inhibition (Cavia porcellus [15]): 77% | MIC (Helicobacter pylori [18]): 0.025 µg/mL (≈ 0.0659 µM) | Inhibition (Rattus norvegicus [17]): 50%

COCC/N=C(\N)Nc1nc(-c2cccc(CNC(C)=O)c2)cs1
MIC (Bacteroides fragilis [19]): > 100 µg/mL | MIC (Clostridium perfringens [20]): > 100 µg/mL | MIC (Campylobacter jejuni [7]): > 100 µg/mL | Inhibition (Cavia porcellus [15]): 83% | MIC (Helicobacter pylori [21]): 0.32 µg/mL (≈ 0.921 µM) | MIC (Helicobacter pylori [22]): 0.32 µg/mL (≈ 0.921 µM) | MIC (Neisseria gonorrhoeae [9]): > 100 µg/mL | MIC (Neisseria meningitidis [10]): > 100 µg/mL | Inhibition (Rattus norvegicus [17]): 87% | MIC (Clostridioides difficile [12]): > 100 µg/mL

CN/C(=N\CCSCc1nc[nH]c1C)NC#N [CIMETIDINE]
Inhibition (Cavia porcellus [15]): 43% | Inhibition (Rattus norvegicus [17]): 53% | MIC (Helicobacter pylori [23]): 1130 µg/mL (≈ 4480 µM)

CC(=O)NCc1cccc(-c2csc(NC(=N)NCCOc3ccccc3)n2)c1
Inhibition (Cavia porcellus [15]): 52% | MIC (Helicobacter pylori [24]): 0.49 µg/mL (≈ 1.2 µM) | Inhibition (Rattus norvegicus [17]): 18%

CC(=O)NCc1cccc(-c2csc(NC(=N)NCCC#N)n2)c1
MIC (Helicobacter pylori [25]): 19.3 µg/mL (≈ 56.4 µM)

CC(=O)NCc1cccc(-c2csc(N=C(N)N)n2)c1
MIC (Helicobacter pylori [1]): 16.5 µg/mL (≈ 57 µM)

CC(=O)NCc1ccc2c(c1)-c1nc(N=C(N)N)sc1CO2
MIC (Helicobacter pylori [26]): 62 µg/mL (≈ 195 µM)

COc1ccccc1CC/N=C(\N)Nc1nc2c(s1)CCOc1ccc(CNC(C)=O)cc1-2
MIC (Helicobacter pylori [27]): 18.9 µg/mL (≈ 40.6 µM)

CCCC/N=C(\N)Nc1nc(-c2cccc(CNC(C)=O)c2)cs1
MIC (Helicobacter pylori [28]): 0.22 µg/mL (≈ 0.637 µM) | Inhibition (Rattus norvegicus [17]): 74% | Inhibition (Cavia porcellus [3]): 84%

COc1ccc(CC/N=C(\N)Nc2nc(-c3cccc(CNC(C)=O)c3)cs2)cc1
Inhibition (Cavia porcellus [15]): 34% | MIC (Helicobacter pylori [29]): 0.32 µg/mL (≈ 0.756 µM) | Inhibition (Rattus norvegicus [17]): 10%

CC(=O)NCc1cccc(-c2csc(NC(=N)NCCc3ccccn3)n2)c1
Inhibition (Cavia porcellus [15]): 39% | MIC (Helicobacter pylori [24]): 0.49 µg/mL (≈ 1.24 µM) | Inhibition (Rattus norvegicus [17]): 14%

CC1(C)S[C@@H]2[C@H](NC(=O)[C@H](N)c3ccc(O)cc3)C(=O)N2[C@H]1C(=O)O [AMOXICILLIN]
MIC (Campylobacter jejuni [30]): 2.2 µg/mL (≈ 6.02 µM) | MIC (Clostridioides difficile [31]): 0.28 µg/mL (≈ 0.766 µM) | MIC (Clostridium perfringens [32]): 0.027 µg/mL (≈ 0.0739 µM) | MIC (Helicobacter pylori [33]): 0.021 µg/mL (≈ 0.0575 µM) | MIC (Neisseria gonorrhoeae [34]): 7.7 µg/mL (≈ 21.1 µM) | MIC (Neisseria meningitidis [35]): 0.056 µg/mL (≈ 0.153 µM) | MIC (Bacteroides fragilis [36]): 2.1 µg/mL (≈ 5.75 µM)

Reference: ChEMBL document CHEMBL1133633, “Anti-Helicobacter pylori agents. 4. 2-(Substituted guanidino)-4-phenylthiazoles and some structurally rigid derivatives” (2000)
